Activity calls are given as the source filed them. The rule behind the calls is not given here.
biological target: T1, DNA topoisomerase 2-alpha (Homo sapiens, UniProt P11388); assay: Inhibition of etoposide poisoning activity against human recombinant DNA topoisomerase 2alpha assessed as enhancement of in relaxation of supercoiled plasmid pBR322 DNA at 200 uM after 30 mins by agarose gel electrophoresis; conditions: not given
T1 sequence (P11388 whole entry): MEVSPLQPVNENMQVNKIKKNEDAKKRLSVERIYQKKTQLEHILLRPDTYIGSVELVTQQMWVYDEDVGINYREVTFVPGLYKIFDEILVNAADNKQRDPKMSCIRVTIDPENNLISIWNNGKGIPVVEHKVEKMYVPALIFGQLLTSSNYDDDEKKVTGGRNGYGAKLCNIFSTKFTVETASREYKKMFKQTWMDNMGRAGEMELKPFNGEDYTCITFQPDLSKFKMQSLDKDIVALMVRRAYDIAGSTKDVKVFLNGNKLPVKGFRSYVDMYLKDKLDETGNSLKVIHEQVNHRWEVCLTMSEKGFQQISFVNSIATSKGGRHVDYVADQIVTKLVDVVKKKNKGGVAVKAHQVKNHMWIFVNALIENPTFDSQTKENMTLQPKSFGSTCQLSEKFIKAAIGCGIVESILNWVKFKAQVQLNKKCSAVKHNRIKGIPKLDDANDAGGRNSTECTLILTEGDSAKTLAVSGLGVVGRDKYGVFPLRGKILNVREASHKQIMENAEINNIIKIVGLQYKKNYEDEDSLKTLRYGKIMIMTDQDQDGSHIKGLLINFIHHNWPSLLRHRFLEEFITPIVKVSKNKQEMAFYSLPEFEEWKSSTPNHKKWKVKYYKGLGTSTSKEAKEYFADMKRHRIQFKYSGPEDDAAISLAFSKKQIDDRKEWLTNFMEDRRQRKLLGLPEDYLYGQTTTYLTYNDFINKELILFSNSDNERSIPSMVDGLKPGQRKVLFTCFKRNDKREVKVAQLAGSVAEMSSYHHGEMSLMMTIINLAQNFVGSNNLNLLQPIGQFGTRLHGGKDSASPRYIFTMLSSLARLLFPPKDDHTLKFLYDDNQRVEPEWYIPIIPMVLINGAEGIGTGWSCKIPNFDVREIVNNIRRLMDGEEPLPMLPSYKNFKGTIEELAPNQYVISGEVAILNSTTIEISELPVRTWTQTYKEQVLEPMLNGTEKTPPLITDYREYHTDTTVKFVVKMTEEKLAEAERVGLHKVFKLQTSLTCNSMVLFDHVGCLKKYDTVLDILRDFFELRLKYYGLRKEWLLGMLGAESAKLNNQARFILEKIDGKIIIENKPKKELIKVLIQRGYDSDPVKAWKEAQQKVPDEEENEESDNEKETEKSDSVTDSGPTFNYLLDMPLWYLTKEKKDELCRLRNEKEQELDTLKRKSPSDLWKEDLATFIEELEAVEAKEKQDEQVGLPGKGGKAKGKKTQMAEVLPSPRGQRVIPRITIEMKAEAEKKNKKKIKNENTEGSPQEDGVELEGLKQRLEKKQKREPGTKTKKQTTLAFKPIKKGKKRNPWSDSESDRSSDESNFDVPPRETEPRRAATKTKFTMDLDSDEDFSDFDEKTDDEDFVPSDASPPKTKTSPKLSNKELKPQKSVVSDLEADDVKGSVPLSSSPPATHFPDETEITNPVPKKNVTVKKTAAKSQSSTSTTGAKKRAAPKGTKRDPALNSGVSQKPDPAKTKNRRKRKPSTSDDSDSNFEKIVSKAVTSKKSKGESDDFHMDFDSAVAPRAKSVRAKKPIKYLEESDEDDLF

SMILES | inhibition
CC(C)(C)Nc1c(-c2ccc(Cl)cc2)nc2cnccn12 | inactive
CCOC(=O)c1cnn2c(N)c(-c3ccc(Cl)cc3)[nH]c12 | inactive
CCOC(=O)c1cnn2c(NC(C)(C)C)c(-c3ccc(Cl)cc3)[nH]c12 | inactive
Nc1c(-c2ccc(Cl)cc2)nc2cnccn12 | inactive
COc1cc([C@@H]2c3cc4c(cc3[C@@H](O[C@@H]3O[C@@H]5CO[C@@H](C)O[C@H]5[C@H](O)[C@H]3O)[C@H]3COC(=O)[C@H]23)OCO4)cc(OC)c1O [ETOPOSIDE] | inactive

system: HEK293; assay: Anticlonogenic activity against human HEK293 cells after 48 hrs by crystal violet staining; format: functional; conditions: HEK293, 48 h, read-out: LC50 (the source's name)
Summary of the method: (§1)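 HEK 293 and Vero cells were grown in DMEM with 10% FBS and 1% penicillin/streptomycin at 37 °C in 5% CO₂. At 60–70% confluence they were exposed for 48 h to a range of concentrations, diluted in DMEM from 100 mM DMSO stocks. Colony survival is expressed as %. Values are mean ± SD of three independent experiments; LC₅₀ is the concentration killing half the cells.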

SMILES | CC50
CC(C)(C)Nc1c(-c2ccc(Cl)cc2)nc2cnccn12 | 20 µM
CCOC(=O)c1cnn2c(N)c(-c3ccc(Cl)cc3)[nH]c12 | 25 µM
CCOC(=O)c1cnn2c(NC(C)(C)C)c(-c3ccc(Cl)cc3)[nH]c12 | 15 µM
Nc1c(-c2ccc(Cl)cc2)nc2cnccn12 | 16 µM

biological target: T1, DNA topoisomerase 2-alpha; conditions: HEK293, 100 uM

SMILES | inhibition
COc1cc([C@@H]2c3cc4c(cc3[C@@H](O[C@@H]3O[C@@H]5CO[C@@H](C)O[C@H]5[C@H](O)[C@H]3O)[C@H]3COC(=O)[C@H]23)OCO4)cc(OC)c1O [ETOPOSIDE] | inactive

system: HEK293; assay: Cytotoxicity against human HEK293 cells assessed as cell survival after 48 hrs by MTT assay; format: functional; conditions: HEK293, 48 h, read-out: LC50 (the source's name)
Summary of the method: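 HEK 293 cells were cultured in DMEM with 10% FBS and antibiotics at 37 °C in 5% CO₂. At 60–70% confluence they were treated for 48 h with various concentrations, diluted in DMEM from 100 mM DMSO stocks. Survival was read by MTT. LC₅₀ is the concentration killing 50% of cells. Data are mean ± SD of three independent experiments.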

SMILES | CC50
CC(C)(C)Nc1c(-c2ccc(Cl)cc2)nc2cnccn12 | 10 µM
CCOC(=O)c1cnn2c(N)c(-c3ccc(Cl)cc3)[nH]c12 | 25 µM
CCOC(=O)c1cnn2c(NC(C)(C)C)c(-c3ccc(Cl)cc3)[nH]c12 | 15 µM
Nc1c(-c2ccc(Cl)cc2)nc2cnccn12 | 17 µM
COc1cc([C@@H]2c3cc4c(cc3[C@@H](O[C@@H]3O[C@@H]5CO[C@@H](C)O[C@H]5[C@H](O)[C@H]3O)[C@H]3COC(=O)[C@H]23)OCO4)cc(OC)c1O [ETOPOSIDE] | 90 µM

biological target: T1, DNA topoisomerase 2-alpha; assay: Inhibition of human topoisomerase 2 alpha-mediated decatenation of kDNA at 100 uM by agarose gel electrophoresis; conditions: not given
Summary of the method: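 150 ng kDNA with 2–4 units purified human topo II and 100 μM compound in DMSO, buffer 0.5 M Tris-HCl pH 8, NaCl, MgCl2, DTT, BSA with ATP (stock buffer concentrations), 20 μL, 37 °C 30 min. Stopped with SDS, proteinase K 37 °C 15 min; 1% agarose in TAE with 0.5 μg/mL EtBr; bands quantified by densitometry; etoposide 100 μM as reference.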

SMILES | inhibition
COc1ccc(-c2nc3cnccn3c2N)cc1 | Active
CC(C)(C)Nc1nc2ncccn2c1-c1ccc(C#N)cc1 | inactive
CC(C)(C)Nc1c(-c2ccc[nH]2)nc2ccccn12 | inactive
N#Cc1ccc(-c2nc3ccc(Br)cn3c2N)cc1 | Active
CC(C)(C)Nc1c(-c2ccc(Cl)cc2)nc2cnccn12 | Active
CCCc1nc2ccccn2c1NC(C)(C)C | inactive
CCOC(=O)c1cnn2c(N)c(-c3ccc(Cl)cc3)[nH]c12 | Active
CC(C)(C)Nc1c(-c2ccccn2)nc2ccccn12 | Active
Cc1ccn2c(NC(C)(C)C)c(-c3ccc(Cl)cc3)nc2c1 | inactive
CC(C)(C)Nc1cnc2ccccn12 | inactive
CC(C)(C)Nc1c(-c2ccccc2Cl)nc2cnccn12 | Active
CCOC(=O)c1cnn2c(NC(C)(C)C)c(-c3ccc(Cl)cc3)[nH]c12 | Active
CC(C)(C)Nc1c(-c2ccc(Cl)cc2)nc2ccc(Cl)cn12 | Active
CC(C)(C)Nc1c(-c2cccc3ccccc23)nc2ccccn12 | Active
CN(C)c1ccc(-c2nc3ccccn3c2NC(C)(C)C)cc1 | Active
Nc1c(-c2ccccn2)nc2ccc(Cl)cn12 | inactive
COc1cccc(-c2nc3cnccn3c2NC(C)(C)C)c1 | inactive
Nc1c(-c2ccc(Cl)cc2)nc2ccccn12 | Active
CC(C)(C)Nc1c(-c2ccc(Cl)cc2)nc2ccccn12 | inactive
CC(C)(C)Nc1c(-c2ccc(F)cc2)nc2ccc(Cl)cn12 | Active
CC(C)(C)Nc1cnc2cnccn12 | inactive
CC(C)(C)Nc1c(-c2ccccc2)nc2cnccn12 | inactive
CC(C)(C)Nc1c(-c2ccc(C(=O)O)cc2)nc2cnccn12 | inactive
CC(C)(C)Nc1c(-c2ccc(Cl)cc2)nc2ncccn12 | Active
CCOC(=O)c1cnn2c(NC3CCCCC3)c(-c3ccc(Cl)cc3)[nH]c12 | Active
Clc1ccc(-c2nc3cnccn3c2NC2CCCCC2)cc1 | inactive
Nc1c(-c2ccc(Cl)cc2)nc2cnccn12 | Active
CC(C)(C)Nc1c(-c2ccc(Cl)cc2)nc2[nH]c3ccccc3n12 | Active

system: not listed separately; assay: Anticlonogenic activity against african green monkey Vero after 48 hrs by crystal violet staining; format: ADME, cell-based; conditions: chlorocebus sabaeus, Vero cells; read-out: LC50; summary of the method: as §1

SMILES | CC50 at 48 h
CC(C)(C)Nc1c(-c2ccc(Cl)cc2)nc2cnccn12 | 25 µM
CCOC(=O)c1cnn2c(N)c(-c3ccc(Cl)cc3)[nH]c12 | 62 µM
CCOC(=O)c1cnn2c(NC(C)(C)C)c(-c3ccc(Cl)cc3)[nH]c12 | 22 µM
Nc1c(-c2ccc(Cl)cc2)nc2cnccn12 | 28 µM

biological target: T1, DNA topoisomerase 2-alpha; conditions: HEK293, 100 uM; remark: another data set of the same source

SMILES | inhibition
COc1cc([C@@H]2c3cc4c(cc3[C@@H](O[C@@H]3O[C@@H]5CO[C@@H](C)O[C@H]5[C@H](O)[C@H]3O)[C@H]3COC(=O)[C@H]23)OCO4)cc(OC)c1O [ETOPOSIDE] | Active

system: HEK293; assay: Cytotoxicity against human HEK293 cells assessed as cell survival at 30 uM after 48 hrs by MTT assay; format: functional; conditions: HEK293, 48 h, read-out: Activity

SMILES | viability at 30 µM
O=c1[nH]cc(F)c(=O)[nH]1 [FLUOROURACIL] | 50%

system: HEK293; assay: Anticlonogenic activity against human HEK293 cells assessed as inhibition of colony formation of cells at 20 to 100 uM after 48 hrs by crystal violet staining; format: functional, cell-based; conditions: not given
Summary of the method: (§2)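 Clonogenic survival in HEK 293 and Vero cells, 48 h exposure at graded concentrations; % survival plotted; mean ± SD of three independent experiments. Cells grown in DMEM with 10% FBS and 1% antibiotic at 37 °C, 5% CO2; compound diluted from 100 mM DMSO stock into DMEM, added at 60–70% confluence.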

SMILES | inhibition
CC(C)(C)Nc1c(-c2ccc(Cl)cc2)nc2cnccn12 | Dose-dependent effect
CCOC(=O)c1cnn2c(N)c(-c3ccc(Cl)cc3)[nH]c12 | Dose-dependent effect
CCOC(=O)c1cnn2c(NC(C)(C)C)c(-c3ccc(Cl)cc3)[nH]c12 | Dose-dependent effect
Nc1c(-c2ccc(Cl)cc2)nc2cnccn12 | Dose-dependent effect

biological target: T1, DNA topoisomerase 2-alpha; assay: Inhibition of human topoisomerase 2 alpha-mediated relaxation of pRYG plasmid DNA at 100 uM by agarose gel electrophoresis; conditions: not given
Summary of the method: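 250 ng supercoiled pRYG plasmid, 2–4 units hTopoIIα, 100 μM compound, ATP-containing Tris pH 8 buffer, 20 μL, 37 °C 30 min; SDS/proteinase K stop; 1% agarose in TAE without EtBr, post-stained 0.5 μg/mL EtBr; products quantified densitometrically.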

SMILES | inhibition
COc1ccc(-c2nc3cnccn3c2N)cc1 | Active
CC(C)(C)Nc1c(-c2ccc(Cl)cc2)nc2cnccn12 | Active
CCOC(=O)c1cnn2c(N)c(-c3ccc(Cl)cc3)[nH]c12 | Active
CC(C)(C)Nc1c(-c2ccccn2)nc2ccccn12 | Active
CCOC(=O)c1cnn2c(NC(C)(C)C)c(-c3ccc(Cl)cc3)[nH]c12 | Active
CC(C)(C)Nc1c(-c2ccc(Cl)cc2)nc2ccc(Cl)cn12 | Active
Nc1c(-c2ccc(Cl)cc2)nc2ccccn12 | Active
Nc1c(-c2ccc(Cl)cc2)nc2cnccn12 | Active

system: not listed separately; assay: Cytotoxicity activity against african green monkey Vero assessed as cell survival at 100 uM after 48 hrs by MTT assay; format: cell-based; conditions: chlorocebus sabaeus, Vero cells; read-out: Activity
Summary of the method: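 MTT survival of HEK 293 and Vero cells after 48 h with compound at graded concentrations. DMEM, 10% FBS, 37 °C, 5% CO2; dilutions in DMEM from 100 mM DMSO stock, added at 60–70% confluence. Mean ± SD of three independent experiments.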

SMILES | viability at 48 h, 100 µM
CC(C)(C)Nc1c(-c2ccc(Cl)cc2)nc2cnccn12 | < 50%
CCOC(=O)c1cnn2c(N)c(-c3ccc(Cl)cc3)[nH]c12 | < 50%
CCOC(=O)c1cnn2c(NC(C)(C)C)c(-c3ccc(Cl)cc3)[nH]c12 | < 50%
Nc1c(-c2ccc(Cl)cc2)nc2cnccn12 | < 50%

system: Vero; assay: Anticlonogenic activity against african green monkey Vero cells assessed as inhibition of colony formation of cells at 20 to 100 uM after 48 hrs by crystal violet staining; format: cell-based; conditions: chlorocebus sabaeus; summary of the method: as §2

SMILES | inhibition (INH)
CC(C)(C)Nc1c(-c2ccc(Cl)cc2)nc2cnccn12 | Dose-dependent effect
CCOC(=O)c1cnn2c(N)c(-c3ccc(Cl)cc3)[nH]c12 | Dose-dependent effect
CCOC(=O)c1cnn2c(NC(C)(C)C)c(-c3ccc(Cl)cc3)[nH]c12 | Dose-dependent effect
Nc1c(-c2ccc(Cl)cc2)nc2cnccn12 | Dose-dependent effect

biological target: T1, DNA topoisomerase 2-alpha; assay: Inhibition of etoposide poisoning activity against human recombinant DNA topoisomerase 2alpha assessed as enhancement of in relaxation of supercoiled plasmid pBR322 DNA at 100 uM after 30 mins by agarose gel electrophoresis; conditions: not given

SMILES | inhibition
CC(C)(C)Nc1c(-c2ccc(Cl)cc2)nc2cnccn12 | inactive
CCOC(=O)c1cnn2c(N)c(-c3ccc(Cl)cc3)[nH]c12 | inactive
CCOC(=O)c1cnn2c(NC(C)(C)C)c(-c3ccc(Cl)cc3)[nH]c12 | inactive
Nc1c(-c2ccc(Cl)cc2)nc2cnccn12 | inactive
COc1cc([C@@H]2c3cc4c(cc3[C@@H](O[C@@H]3O[C@@H]5CO[C@@H](C)O[C@H]5[C@H](O)[C@H]3O)[C@H]3COC(=O)[C@H]23)OCO4)cc(OC)c1O [ETOPOSIDE] | Active

biological target: T1, DNA topoisomerase 2-alpha; assay: Inhibition of human topoisomerase 2 alpha-mediated unwinding of supercoiled DNA assessed as DNA intercalation at 100 uM by agarose gel electrophoresis; conditions: not given
Summary of the method: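 250 ng negatively supercoiled E. coli plasmid incubated 20 min at 37 °C with 1 μg/mL ethidium bromide (intercalator control), 100 μM etoposide or test compound; run on 1% agarose in TAE without EtBr, then post-stained with 0.5 μg/mL EtBr; mobility retardation scored.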

SMILES | inhibition
CC(C)(C)Nc1c(-c2ccc(Cl)cc2)nc2cnccn12 | inactive
CCOC(=O)c1cnn2c(N)c(-c3ccc(Cl)cc3)[nH]c12 | inactive
CCOC(=O)c1cnn2c(NC(C)(C)C)c(-c3ccc(Cl)cc3)[nH]c12 | inactive
Nc1c(-c2ccc(Cl)cc2)nc2cnccn12 | inactive
COc1cc([C@@H]2c3cc4c(cc3[C@@H](O[C@@H]3O[C@@H]5CO[C@@H](C)O[C@H]5[C@H](O)[C@H]3O)[C@H]3COC(=O)[C@H]23)OCO4)cc(OC)c1O [ETOPOSIDE] | inactive

From ChEMBL document CHEMBL1914308, “N-fused imidazoles as novel anticancer agents that inhibit catalytic activity of topoisomerase IIα and induce apoptosis in G1/S phase” (J Med Chem, 2011)
